Experimental data from different studies.
Each line is one published result; the experiments were not run side by side.
FLT3 D835Y: Receptor-type tyrosine-protein kinase FLT3 (FLT3, Homo sapiens, UniProt P36888, D835Y)
FLT3: Receptor-type tyrosine-protein kinase FLT3 (FLT3, Homo sapiens, UniProt P36888)
FLT3 N841I: Receptor-type tyrosine-protein kinase FLT3 (FLT3, Homo sapiens, UniProt P36888, N841I)

Cc1n[nH]c2ccc3nc(-c4ccc(C(=O)NCCN(C)C)cc4F)c4c(c3c12)CCCC4
remaining activity (FLT3 D835Y; enzyme activity, inhibitor, radiometric; 0.5 µM): 2%

O=C1C=C(Nc2ccc(OCc3cn(Cc4ccc(Cl)c(Cl)c4)nn3)cc2)C(=O)c2ccccc21
inhibition (FLT3; enzyme activity, inhibitor, radiometric; 10 µM): -21%

Cc1ccc(NC(=O)c2ccnc(C(F)(F)F)c2)cc1-c1cc(OCCO)nc(N2CCOCC2)c1
remaining binding (Receptor-type tyrosine-protein kinase FLT3 (FLT3, Homo sapiens, UniProt P36888, R834Q); binding; 1 µM): 100%

COc1ccc2oc(-c3ccc4nc(N)oc4c3)c/c(=N\c3ccccc3NC(=O)CCN)c2c1
remaining signal (FLT3 D835Y; cell-free assay; 1 µM): 92%

CN1CCN(C(=O)c2ccc(NC(=O)Nc3ccc(N(C)c4ccnc(Nc5ccc(CS(C)(=O)=O)cc5)n4)cc3)cc2)CC1
remaining binding (FLT3 D835Y; binding; 1 µM): 5.3%

C[C@]1(O)CCCN(c2nc(Nc3ccc(S(=O)(=O)N[C@H]4CC[C@H](CN5CCN(c6ccc(C7CCC(=O)NC7=O)cc6F)CC5)CC4)cc3F)ncc2C(F)(F)F)C1 (some centres unmarked)
remaining binding (FLT3 N841I; binding, competition with immobilised ligand; 1 µM): 72%

C1=C/COCc2cc(ccc2OCCN2CCCC2)Nc2nccc(n2)-c2cccc(c2)COC/1
remaining binding (FLT3 N841I; binding; 0.1 µM): 4.3%

CCCCC(=O)Nc1ccc(-c2ccc3ncn(CCC)c(=O)c3c2)cn1
remaining binding (Receptor-type tyrosine-protein kinase FLT3 (FLT3, Homo sapiens, UniProt P36888, K663Q); binding, competition with immobilised ligand; 0.5 µM): 96%

C[C@H]1CC[C@H](n2c3cnccc3c3cnc(Nc4ccc5c(n4)CCN(C(=O)CO)C5)nc32)CC1
remaining signal (FLT3 N841I; cell-free assay; 1 µM): 0%

C=CC(=O)N1CCC([C@@H]2CCNc3c(C(N)=O)c(-c4ccc(Oc5ccccc5)cc4)nn32)CC1
inhibition (FLT3 D835Y; enzyme activity, inhibitor; 1 µM): 81%

CNS(=O)(=O)c1ccc(Nc2ncc(C(F)(F)F)c(N3CCC[C@](C)(O)C3)n2)c(C)c1
remaining binding (FLT3 N841I; binding, competition with immobilised ligand; 1 µM): 70%

CC#CC(=O)N1CCC[C@H]1c1nc(-c2ccc(C(=O)Nc3ccccn3)cc2)c2c(N)nccn12
inhibition (FLT3 N841I; enzyme activity, inhibitor; 1 µM): 18%

C#Cc1cc(-c2cc(Nc3nc(N[C@@H](C)c4ccc(F)cn4)ncc3Cl)n[nH]2)ccc1C=O
inhibition (FLT3; enzyme activity, inhibitor; 0.2 µM): 98.8%

COc1ccc2[nH]c3c4[nH]c5ccc(OC)cc5c4c4c(c3c2c1)C(=O)NC4=O
remaining binding (Receptor-type tyrosine-protein kinase FLT3 (FLT3, Homo sapiens, UniProt P36888, D835V); binding; 1 µM): 4%
